Laboratory results published in ChEMBL document CHEMBL1156119 (J Med Chem, 2009).
The source made the active and inactive calls. No cut-off for these calls is given here.

Experiments:
SMB [1] = experiment: Antiprion activity against Scrapie prion protein-mediated scrapie in mouse SMB cells assessed as remaining PrP-Sc level at 1 uM after 5 days by Bradford assay relative to control; type: cell-based
In short: (§1)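 Compound DMSO stocks were diluted via HBSS into medium and applied for 5 days. Lysates of ~30-40 μg protein/well were dot-blotted, digested with proteinase K at 75 μg mL⁻¹ (1 h, 37 °C) and denatured in 1.8 M guanidine thiocyanate. Read-out was %PrP^Sc versus DMSO-only control, in triplicate.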

[2] = Antiprion activity against Scrapie prion protein-mediated scrapie in mouse SMB cells assessed as remaining PrP-Sc level after 5 days by Bradford assay; type: cell-based; conditions: 120 h
In short: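 Same SMB dot-blot protocol with 5-day exposure. Compounds were rescreened over a range of concentrations to fit an EC₅₀ from dose-response curves. Each determination was run in triplicate, in at least two independent experiments. PrP^Sc was measured relative to an untreated DMSO-only control.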

[3] = target: Major prion protein (Mus musculus) (UniProt P04925); experiment: Binding affinity to mouse PrP up to 40 uM by surface plasmon resonance assay
Chain of Major prion protein (Mus musculus) (P04925 whole entry): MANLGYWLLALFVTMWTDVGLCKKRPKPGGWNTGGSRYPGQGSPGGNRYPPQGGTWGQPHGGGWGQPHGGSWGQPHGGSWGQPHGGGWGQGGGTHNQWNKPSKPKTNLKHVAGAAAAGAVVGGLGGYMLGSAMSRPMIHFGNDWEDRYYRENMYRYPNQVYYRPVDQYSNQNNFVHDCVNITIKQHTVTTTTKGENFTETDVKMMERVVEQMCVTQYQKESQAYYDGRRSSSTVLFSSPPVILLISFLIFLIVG

[4] = target: Major prion protein (Homo sapiens) (UniProt P04156); experiment: Binding affinity to human PrP up to 40 uM by surface plasmon resonance assay
SMB [5] = experiment: Antiprion activity against Scrapie prion protein-mediated scrapie in mouse SMB cells assessed as remaining PrP-Sc level at 20 uM after 5 days by Bradford assay relative to control; type: cell-based
In short: as §1, with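 “SMB scrapie-infected mouse cells, non-neuronal, in medium 199 with 10% newborn calf and 5% fetal calf serum, seeded at 3 × 10⁴ cells/well and attached for 24 h. Compound” for “Compound”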

SMB [6] = experiment: Antiprion activity against Scrapie prion protein-mediated scrapie in mouse SMB cells assessed as remaining PrP-Sc level at 10 uM after 5 days by Bradford assay relative to control; type: cell-based
In short: as §1, with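 “SMB scrapie-infected mouse cells, non-neuronal, in medium 199 with 10% newborn calf and 5% fetal calf serum, seeded at 3 × 10⁴ cells/well and attached for 24 h. Compound” for “Compound”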

[7] = Cytotoxicity against mouse SMB cells at 20 uM after 5 days by MTT assay; type: cell-based; conditions: 120 h
In short: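 SMB cells were seeded at 3 × 10⁴ cells/well and attached for 24 h. Compound was added from DMSO stock diluted through HBSS into the medium, and cells were exposed for 5 days. Viability was read by MTT assay following the standard reagent protocol.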

Structure (SMILES) | EC50 [2] | Remaining PrP-Sc level (SMB [5]) | further results
O=C(Nc1ccccc1)C(=O)c1c[nH]c2ccccc12 | 320 nM | – | Activity (SMB [1]): 19.5%; Activity [3]: inactive; Activity [4]: inactive
O=C(Nc1cccc2ccc(O)cc12)C(=O)c1c[nH]c2ccccc12 | – | 115% | –
Cn1cc(C(=O)C(=O)Nc2cccc(CO)c2)c2ccccc21 | – | 137% | –
CSc1ccc(CNC(=O)C(=O)c2c[nH]c3ccccc23)cc1 | 40 nM | – | Activity (SMB [1]): 5.6%
Cn1cc(C(=O)C(=O)NCc2ccccc2)c2ccccc21 | – | – | Remaining PrP-Sc level (SMB [6]): 148%
O=C(Nc1cccc(Oc2ccccc2)c1)C(=O)c1c[nH]c2ccccc12 | – | 98.3% | –
C=CCNC(=O)C(=O)c1c[nH]c2ccccc12 | – | 158% | –
Cc1ccccc1NC(=O)C(=O)c1c[nH]c2ccccc12 | – | 93.8% | –
Cc1[nH]c2ccccc2c1C(=O)C(=O)Nc1cccc(CO)c1 | – | 80.8% | –
O=C(Nc1ccc(C(F)(F)F)cc1)C(=O)c1c[nH]c2ccccc12 | 290 nM | – | Activity (SMB [1]): 6.1%
Cc1[nH]c2ccccc2c1C(=O)C(=O)NCc1cccnc1 | – | 73.7% | –
O=C(Nc1ccc(-n2cccn2)cc1)C(=O)c1c[nH]c2ccccc12 | 1 nM | – | Activity (SMB [1]): 7%
CCOc1ccc(CNC(=O)C(=O)c2c[nH]c3ccccc23)cc1 | 60 nM | – | Activity (SMB [1]): 6.5%
Cc1ccc(NC(=O)C(=O)c2c[nH]c3ccccc23)cc1C | 1200 nM | – | Activity (SMB [1]): 48.7%
COc1cccc(NC(=O)C(=O)c2c(C)[nH]c3ccccc23)c1 | – | 133% | –
O=C(C(=O)N1CCCCC1)c1c[nH]c2ccccc12 | – | 112% | –
O=C(NC1CCCCC1)C(=O)c1c[nH]c2ccccc12 | – | 83.1% | –
CC(=O)c1cccc(NC(=O)C(=O)c2c[nH]c3ccccc23)c1 | – | – | Remaining PrP-Sc level (SMB [6]): 98.8%
O=C(Nc1cccc2c(O)cccc12)C(=O)c1c[nH]c2ccccc12 | – | 101% | –
Cc1csc(NC(=O)C(=O)c2c[nH]c3ccccc23)n1 | – | – | Remaining PrP-Sc level (SMB [6]): 105%
COc1cc(NC(=O)C(=O)c2cn(C)c3ccccc23)ncn1 | – | – | Remaining PrP-Sc level (SMB [6]): 86.4%
Cc1[nH]c2ccccc2c1C(=O)C(=O)NC1CCCCC1 | – | 102% | Activity [7]: Toxic

Structure (SMILES) | EC50 [2] | Remaining PrP-Sc level (SMB [5]) | further results
Cc1[nH]c2ccccc2c1C(=O)C(=O)Nc1cccc2ccccc12 | – | 96.3% | –
O=C(Nc1cccc(CO)c1)C(=O)c1c[nH]c2ccccc12 | 14800 nM | – | Remaining PrP-Sc level (SMB [6]): 17.6%
Cc1[nH]c2ccccc2c1C(=O)C(=O)Nc1ccccc1 | – | – | Remaining PrP-Sc level (SMB [6]): 41.6%
O=C(Nc1ccc(F)c(F)c1)C(=O)c1c[nH]c2ccccc12 | 320 nM | – | Activity (SMB [1]): 1.4%
O=C(Nc1ccc(F)cc1)C(=O)c1c[nH]c2ccccc12 | 64 nM | – | Activity (SMB [1]): 10.3%
Cn1cc(C(=O)C(=O)Nc2cccc(Oc3ccccc3)c2)c2ccccc21 | – | – | Remaining PrP-Sc level (SMB [6]): 169%; Activity [7]: Toxic
Cn1cc(C(=O)C(=O)N2CCOCC2)c2ccccc21 | – | 100% | –
Cn1cc(C(=O)C(=O)N2CCCCC2)c2ccccc21 | – | – | Remaining PrP-Sc level (SMB [6]): 131%; Activity [7]: Toxic
O=C(Nc1cccc(Cl)c1)C(=O)c1c[nH]c2ccccc12 | 1510 nM | – | Remaining PrP-Sc level (SMB [6]): 40%
Cn1cc(C(=O)C(=O)Nc2ccccc2)c2ccccc21 | 6900 nM | 81.4% | –
Cn1cc(C(=O)C(=O)Nc2cccc(C#N)c2)c2ccccc21 | – | 91.2% | Activity [7]: Toxic
CN(C)c1ccc(NC(=O)C(=O)c2c[nH]c3ccccc23)cc1 | 26 nM | – | Activity (SMB [1]): 7.2%
Cn1cc(C(=O)C(=O)Nc2cccc(F)c2)c2ccccc21 | – | 11.6% | –
Cc1[nH]c2ccccc2c1C(=O)C(=O)Nc1cccc2c(O)cccc12 | – | – | Activity [7]: Toxic
O=C(C(=O)N1CCOCC1)c1c[nH]c2ccccc12 | – | 80.3% | –
Cc1[nH]c2ccccc2c1C(=O)C(=O)Nc1cccc(F)c1 | – | 64% | –
COc1ccc(NC(=O)C(=O)c2c(C)[nH]c3ccccc23)cc1 | – | 72.4% | –
COc1cc(NC(=O)C(=O)c2c(C)[nH]c3ccccc23)ncn1 | – | 69.7% | –
O=C(Nc1cccc2ccccc12)C(=O)c1c[nH]c2ccccc12 | – | 135% | –
Cc1[nH]c2ccccc2c1C(=O)C(=O)NCc1ccco1 | – | 83% | Activity [7]: Toxic
COc1ccc(NC(=O)C(=O)c2cn(C)c3ccccc23)cc1 | 68 nM | – | Activity (SMB [1]): 11.6%
CCCCNC(=O)C(=O)c1c[nH]c2ccccc12 | – | 80.8% | –

Structure (SMILES) | EC50 [2] | Remaining PrP-Sc level (SMB [5]) | further results
O=C(Nc1ccc(Cl)cc1)C(=O)c1c[nH]c2ccccc12 | 65 nM | – | Activity (SMB [1]): 5.9%
COc1cc(NC(=O)C(=O)c2c[nH]c3ccccc23)cc(OC)c1OC | – | 143% | –
CC(=O)c1cccc(NC(=O)C(=O)c2c(C)[nH]c3ccccc23)c1 | – | 84.4% | –
Cn1cc(C(=O)C(=O)NCc2cccnc2)c2ccccc21 | – | – | Remaining PrP-Sc level (SMB [6]): 117%
O=C(Nc1cc(F)c(F)c(F)c1)C(=O)c1c[nH]c2ccccc12 | – | 62.5% | –
COc1ccc(NC(=O)C(=O)c2c[nH]c3ccccc23)cn1 | 120 nM | – | Activity (SMB [1]): 4.9%
O=C(NCc1ccccc1)C(=O)c1c[nH]c2ccccc12 | – | 90% | –
O=C(Nc1cccnc1)C(=O)c1c[nH]c2ccccc12 | 1660 nM | – | Remaining PrP-Sc level (SMB [6]): 8%
CCc1cccc(NC(=O)C(=O)c2c(C)[nH]c3ccccc23)c1 | – | 78.8% | –
N#Cc1cccc(NC(=O)C(=O)c2c[nH]c3ccccc23)c1 | – | 70.1% | –
O=C(Nc1ccccc1Cl)C(=O)c1c[nH]c2ccccc12 | – | 85.4% | –
COc1ccccc1NC(=O)C(=O)c1c[nH]c2ccccc12 | – | – | Remaining PrP-Sc level (SMB [6]): 140%; Activity [7]: Toxic
COc1ccc(CNC(=O)C(=O)c2c[nH]c3ccccc23)cc1OC | 520 nM | – | Activity (SMB [1]): 19.3%
COc1cccc(CNC(=O)C(=O)c2c[nH]c3ccccc23)c1 | – | 104% | –
Cn1cc(C(=O)C(=O)NCc2ccco2)c2ccccc21 | – | 109% | –
Cn1cc(C(=O)C(=O)Nc2cccc3c(O)cccc23)c2ccccc21 | – | 114% | –
CCCCNC(=O)C(=O)c1cn(C)c2ccccc12 | – | 124% | –
CC(=O)c1cccc(NC(=O)C(=O)c2cn(C)c3ccccc23)c1 | – | 157% | –
O=C(Nc1ccc(-c2cnco2)cc1)C(=O)c1c[nH]c2ccccc12 | 19 nM | – | Activity (SMB [1]): 16.8%
Cc1ccc(NC(=O)C(=O)c2c[nH]c3ccccc23)cc1 | 130 nM | – | Activity (SMB [1]): 4.1%
O=C(NCc1ccco1)C(=O)c1c[nH]c2ccccc12 | – | 95.2% | –
O=C(Nc1ccc(OC(F)(F)F)cc1)C(=O)c1c[nH]c2ccccc12 | 380 nM | – | Activity (SMB [1]): 6.7%

Structure (SMILES) | EC50 [2] | Remaining PrP-Sc level (SMB [5]) | further results
Cc1[nH]c2ccccc2c1C(=O)C(=O)Nc1cnc2ccccc2c1 | – | 87.6% | Activity [7]: Toxic
O=C(Nc1cccc(O)c1)C(=O)c1c[nH]c2ccccc12 | 820 nM | – | Activity (SMB [1]): 52.4%
O=C(NCc1ccc(Oc2ccccc2)cc1)C(=O)c1c[nH]c2ccccc12 | 1030 nM | – | Remaining PrP-Sc level (SMB [6]): 17.5%
O=C(Nc1cccc(-c2cnco2)c1)C(=O)c1c[nH]c2ccccc12 | 530 nM | – | Remaining PrP-Sc level (SMB [6]): 16.8%
Cn1cc(C(=O)C(=O)Nc2cnc3ccccc3c2)c2ccccc21 | – | 102% | Activity [7]: Toxic
Cc1[nH]c2ccccc2c1C(=O)C(=O)N1CCOCC1 | – | 81.9% | –
COc1cc(NC(=O)C(=O)c2c[nH]c3ccccc23)cc(OC)c1 | – | 75.4% | –
Cc1[nH]c2ccccc2c1C(=O)C(=O)Nc1cccc(Oc2ccccc2)c1 | – | – | Remaining PrP-Sc level (SMB [6]): 103%
Cc1cccc(NC(=O)C(=O)c2c[nH]c3ccccc23)c1 | 6350 nM | – | Remaining PrP-Sc level (SMB [6]): 21.7%
Cc1[nH]c2ccccc2c1C(=O)C(=O)Nc1cccc(C#N)c1 | – | 78.5% | –
Cc1[nH]c2ccccc2c1C(=O)C(=O)Nc1ccc(O)cc1 | – | 83.1% | –
COc1cccc(NC(=O)C(=O)c2cn(C)c3ccccc23)c1 | 4730 nM | 61.8% | –
COc1ccc(CNC(=O)C(=O)c2c[nH]c3ccccc23)cc1 | – | 104% | –
O=C(Nc1ccc(-n2cccc2)cc1)C(=O)c1c[nH]c2ccccc12 | 6 nM | – | Activity (SMB [1]): 17.1%
COc1cc(NC(=O)C(=O)c2c[nH]c3ccccc23)ncn1 | 680 nM | – | Activity (SMB [1]): 23%
CCc1cccc(NC(=O)C(=O)c2cn(C)c3ccccc23)c1 | – | 132% | –
CCc1cccc(NC(=O)C(=O)c2c[nH]c3ccccc23)c1 | 12100 nM | – | Remaining PrP-Sc level (SMB [6]): 37.9%
Cn1cc(C(=O)C(=O)Nc2cccc3ccccc23)c2ccccc21 | – | 121% | –
Cn1cc(C(=O)C(=O)Nc2ccc(O)cc2)c2ccccc21 | 3770 nM | – | Remaining PrP-Sc level (SMB [6]): 47.3%
O=C(NCc1cccnc1)C(=O)c1c[nH]c2ccccc12 | – | 107% | –
